These results are taken from ChEMBL document CHEMBL1128331, “New antianginal nitro esters with reduced hypotensive activity. Synthesis and pharmacological evaluation of 3-[(nitrooxy)alkyl]-2H-1,3-benzoxazin-4(3H)-ones” (J Med Chem, 1995).

Molecules are shown by their SMILES.

Data set [1] in a line: Partition coefficient (logP). The class given is physicochemical. Particulars: octanol/water.
The species entered for data set [2] is Rattus norvegicus. The experiment in a line: Inhibition of vasopressin-induced ECG changes in rat. The class given is functional. In a few lines: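 Urethane-anesthetized (1.25 g/kg ip) male Sprague-Dawley rats, lead II ECG. Arg8-vasopressin 1 IU/kg iv (1 mL/kg over 20 s) given 10 min after iv drug or vehicle (GTN 1 min before). T-wave rise measured in mV. 8 rats per dose; percent inhibition against mean control; ED50 from dose-effect regression line.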

For data set [3], the system named is Rattus norvegicus. The experiment in a line: Concentration required to reduce mean arterial blood pressure in rat after intravenous administration. The class given is functional. Particulars: Artery. Put shortly: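 Male Sprague-Dawley rats (350-400 g), urethane 1.25 g/kg ip, tracheal cannula. Carotid catheter records mean arterial pressure continuously; heart rate taken from the pressure wave. Dosing through femoral vein, 1 mL/kg over 20 s. Change expressed as percent of basal; ED20 (dose giving 20% MABP fall) taken from the dose-response curve.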

Data set [4] is filed under the species Rattus norvegicus. As to the kind of experiment: Selectivity index as the ratio of doses requires to induce a reduction in MABP and that required to prevent ECG changes. In kind it is functional. In a few lines: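 Ratio of the iv ED20 for a 20% fall in mean arterial pressure to the iv ED50 for preventing ECG changes, both measured in urethane-anesthetized rats.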

The species entered for data set [5] is Oryctolagus cuniculus. As to the kind of experiment: Vasorelaxation activity in the isolated endothelium-denuded rabbit aorta. The class given is functional. In a few lines:
(§1)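 Endothelium-denuded rabbit aortic strips, precontracted to a stable plateau, then given increasing concentrations cumulatively in the organ chamber; IC50 calculated from the concentration-response curves.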

The subject of data set [6] is Rattus norvegicus. The experiment in a line: Inhibition of methacholine-induced ECG changes in the anesthetized rat after intravenous administration. The class given is functional. Put shortly: (§2)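 Urethane-anesthetized male Sprague-Dawley rats, lead II ECG. Methacholine 8.0 µg in 0.02 mL over 1 s delivered into coronary arteries via a tube passed through the right carotid artery into the coronary ostia; S-T elevation measured in mV. Injection repeated at intervals after a single iv or oral dose. Five rats per dose; percent inhibition over basal; ED50.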

The test system of data set [7] is Rattus norvegicus. As to the kind of experiment: Inhibition of methacholine-induced ECG changes in the anesthetized rat after oral administration. In kind it is functional. In a few lines:
as §2

The species named for data set [8] is Oryctolagus cuniculus. The experiment in a line: Compound was tested for vasorelaxation activity in the isolated endothelium-denuded rabbit aorta. The class given is functional. Put shortly:
as §1

A word on the logP: it is a log measure of how a compound divides between an organic and an aqueous phase. A high value points to higher lipophilicity. In general, ED50 refers to the dose at which the effect has come halfway, by size or by number of responders. A high value points to a need for a large dose. As usually defined, the IC50 is the concentration that gives 50% inhibition. Lower therefore signals greater potency in that assay. With `O=C1c2cc([N+](=O)[O-])ccc2OCN1CCO[N+](=O)[O-]`, in data set [1], the log partition coefficient (logP) is 1.57. This molecule had a 50% effective dose (ED50) in data set [2] of 0.064 mg/kg. In addition, the ED20 in data set [3] turned out to be 0.076 mg/kg. Besides, the Selectivity index in data set [4] came to 1.2. For the same molecule, the IC50 in data set [5] amounted to 21 nM.
For `O=C1c2cc(Cl)ccc2OCN1CCO[N+](=O)[O-]` the same measures were 2.56, 0.107 mg/kg, 0.088 mg/kg, 0.87 and 37 nM.
For the molecule `O=[N+]([O-])OCC(CO[N+](=O)[O-])O[N+](=O)[O-]` [NITROGLYCERIN], the ED50 in data set [2] amounted to 0.545 mg/kg; in data set [6] it was 0.036 mg/kg. Further, the ED20 in data set [3] came to 0.0054 mg/kg. Further, the Selectivity index in data set [4] was determined as 0.01. The same molecule yielded a 50% inhibitory concentration (IC50) in data set [5] of 16 nM.
Consider `O=C1c2ccccc2OCN1CCCO[N+](=O)[O-]`, for which the IC50 in data set [5] came out at 77 nM. Moreover, the ED50 in data set [6] came to 0.001 mg/kg.
As for `O=C1c2ccc(Cl)cc2OCN1CCO[N+](=O)[O-]`, the logP in data set [1] was found to be 2.56. The ED20 in data set [3] is 0.79 mg/kg. In addition, the Selectivity index in data set [4] is recorded as 72. This molecule showed an IC50 in data set [5] of 70 nM.
For `Cc1cccc2c1OCN(CCO[N+](=O)[O-])C2=O`, in data set [2], the ED50 worked out at 0.0582 mg/kg. In data set [3], this molecule yielded an ED20 of 0.88 mg/kg. Also, the Selectivity index in data set [4] came out at 15. In data set [5], this molecule displayed an IC50 of 360 nM.
On to `O=C1c2ccc(C(F)(F)F)cc2OCN1CCO[N+](=O)[O-]`, for which the median effective dose (ED50) in data set [7] was > 0.3 mg/kg; in data set [2] it was 0.0015 mg/kg; in data set [6] it was 0.082 mg/kg. The logP in data set [1] was determined as 2.73. For the same molecule, in data set [3], the ED20 was > 0.3 mg/kg. Further, the Selectivity index in data set [4] is listed as 200. Half-maximal inhibition in data set [8] (IC50) required 220 nM.
On to `O=C(NCCO[N+](=O)[O-])c1cccnc1` [NICORANDIL], for which the median effective dose (ED50) worked out at 3 mg/kg in data set [7], 0.94 mg/kg in data set [2] and 0.047 mg/kg in data set [6]. In data set [3], the ED20 stood at 0.16 mg/kg.
In data set [3], `O=C1c2ccccc2OCN1CCCCCO[N+](=O)[O-]` showed an ED20 of 0.73 mg/kg. Also, in data set [4], the Selectivity index amounted to 13. Further, inhibition in data set [5] was half-maximal at 98 nM (IC50).
Consider `O=C1c2ccccc2OCN1CCO[N+](=O)[O-]` [SINITRODIL], for which the 50% effective dose (ED50) in data set [7] worked out at 0.118 mg/kg; in data set [2], 0.0021 mg/kg. In addition, the logP in data set [1] worked out at 1.85. The same molecule yielded an ED20 in data set [3] of 0.19 mg/kg. Besides, in data set [4], the Selectivity index is 90. In data set [5], this molecule came in with an IC50 of 94 nM.
Regarding `COc1ccc2c(c1)OCN(CCO[N+](=O)[O-])C2=O`, the 50% effective dose (ED50) in data set [7] was > 0.3 mg/kg; in data set [2], 0.002 mg/kg; in data set [6], > 0.01 mg/kg. In data set [1], this molecule yielded a logP of 1.83. This molecule yielded an ED20 in data set [3] of 0.29 mg/kg. Besides, the Selectivity index in data set [4] is 147. For the same molecule, it took 47 nM to reach half-maximal inhibition in data set [5] (IC50).
The molecule `Cc1ccc2c(c1)OCN(CCO[N+](=O)[O-])C2=O` returned a logP in data set [1] of 2.41. Also, the ED20 in data set [3] was 0.22 mg/kg. For the same molecule, in data set [4], the Selectivity index was determined as 17.5. The IC50 in data set [5] is 110 nM.
Consider `Cc1ccc2c(c1)C(=O)N(CCO[N+](=O)[O-])CO2`, for which the 50% effective dose (ED50) in data set [7] came to 0.142 mg/kg; in data set [2], 0.006 mg/kg; in data set [6], 0.00041 mg/kg. This molecule displayed a logP in data set [1] of 2.41. Besides, the ED20 in data set [3] was 0.037 mg/kg. Besides, the Selectivity index in data set [4] amounted to 8.6. This molecule had an IC50 in data set [5] of 35 nM.
Regarding `CN(C)/C=N/c1ccc2c(c1)C(=O)N(CCO[N+](=O)[O-])CO2`, the 50% effective dose (ED50) is > 0.3 mg/kg in data set [7] and 0.0171 mg/kg in data set [6]. Also, the ED20 in data set [3] turned out to be 1.27 mg/kg. For the same molecule, the Selectivity index in data set [4] worked out at 131. The half-inhibitory concentration (IC50) in data set [5] came to 640 nM.
In the case of `COc1ccc2c(c1)C(=O)N(CCO[N+](=O)[O-])CO2`, the ED50 in data set [7] turned out to be 0.1 mg/kg; in data set [2] it was 0.0051 mg/kg; in data set [6], 0.013 mg/kg. In data set [1], this molecule yielded a lipophilicity (logP) of 1.83. Also, the ED20 in data set [3] was > 1 mg/kg. The Selectivity index in data set [4] came out at 421. This molecule came in with an IC50 in data set [5] of 230 nM.
As to `Cc1cccc2c1C(=O)N(CCO[N+](=O)[O-])CO2`, the ED50 is 0.0046 mg/kg in data set [2] and > 0.01 mg/kg in data set [6]. The molecule also had an ED20 in data set [3] of 0.3 mg/kg. The Selectivity index in data set [4] stood at 65. In data set [5], this molecule gave a concentration for half-maximal inhibition (IC50) of 125 nM.
`N#Cc1ccc2c(c1)C(=O)N(CCO[N+](=O)[O-])CO2` had a logP in data set [1] of 1.28. Also, the ED20 in data set [3] was > 0.3 mg/kg. Also, the Selectivity index in data set [4] amounted to 26. Moreover, the 50% inhibitory concentration (IC50) in data set [5] is 71 nM.
